Hits are enriched below; roughly 3.3% of the tested compounds scored in any of these assays.
SIAE inh: human SIAE inhibitors, primary screen, biochemical, fluorescence polarization, FP-Rh probe, 1536-well HTS; hit rate 0.69% among 370,000; inhibition, % at 9.66 µM; SIAE FP-Rh probe binding; Sialate O-acetylesterase (Homo sapiens), Q9HAT2;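 active means inhibition above a cutoff: mean of compounds within the control limits plus 3 SD of those, cut at about 17% in these data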;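 further: 0% = plate median of compound wells and 100% = probe without SIAE protein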
ABHD4 inh: ABHD4 inhibitors, primary screen, biochemical, fluorescence polarization, mouse | purified mABHD4, FP-Rh probe fluorescence polarization | hit rate 0.54% among 370,000 | (Lyso)-N-acylphosphatidylethanolamine lipase (Mus musculus), Q8VD66 | inhibition, % at 8.92 µM | AID 720543, 2013;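 active means inhibition exceeding the mean over every tested compound plus 3 SD, cut at about 30% in these data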;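 further: 0% = plate median of compound wells and 100% = S159A mutant with DMSO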
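System: mouse ABHD4 enzyme, wild type / Medium: HEPES pH 7.0, NaCl, Pluronic buffer / Reagent: FP-Rh activity-based fluorescent probe / Control set: S159A mutant high control, sample median low control / Detection: fluorescence polarization with parallel and perpendicular emission, 525/598 nm / Schedule: 45 min + 60 min at 25 °C / Compound dosing: 8.92 µM, single dose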
PRMT1 FP inh: PRMT1 methyltransferase inhibitors, primary screen, biochemical, fluorescence polarization; Protein arginine N-methyltransferase 1 (Homo sapiens), Q99873; recombinant PRMT1, activity-based probe fluorescence polarization; inhibition, % at 2.79 µM; hit rate 1.3% among 370,000; AID 652257, 2013;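 active means inhibition above about 21% made by adding two undisclosed values, limit read from the data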
Target sequence (Q99873 whole entry, looked up): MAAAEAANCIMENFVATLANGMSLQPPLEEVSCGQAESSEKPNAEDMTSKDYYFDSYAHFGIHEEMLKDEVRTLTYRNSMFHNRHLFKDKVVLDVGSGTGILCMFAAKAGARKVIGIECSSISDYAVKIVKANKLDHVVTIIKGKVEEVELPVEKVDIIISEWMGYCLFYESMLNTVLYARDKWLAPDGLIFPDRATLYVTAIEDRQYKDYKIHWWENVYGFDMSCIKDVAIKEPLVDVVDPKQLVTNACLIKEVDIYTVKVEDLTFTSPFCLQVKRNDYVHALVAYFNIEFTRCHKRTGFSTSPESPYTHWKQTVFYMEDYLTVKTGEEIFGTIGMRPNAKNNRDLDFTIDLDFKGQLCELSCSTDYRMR
TCR-CD3 inh: inhibitors of human TCR-CD3 interaction, primary screen, biochemical, fluorescence, TAMRA-labeled TCR probe. inhibition, % at 9.4 µM. hit rate 0.37% among 360,000. T-cell receptor (TCR); in the data active means inhibition above about 19%;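 further: recombinant mutant TCR 2C K166C tagged with TAMRA read by polarization; 0% = receptor in buffer alone and 100% = receptor with positive control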
rCAG RNA binder: binders of r(CAG) RNA repeats, primary screen, biochemical, fluorescence. hit rate 1.3% among 370,000. r(CAG) RNA repeat, TO-PRO-1 dye displacement fluorescence. inhibition, % at 3 µM;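 active means inhibition above the plate cutoff, the mean of all test compounds on that plate plus 3 SD, cut at about 35% in these data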;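 further: 0% = DMSO alone and 100% = 100 µM mitoxantrone as full dye displacement; higher means more dye released from RNA so lower well fluorescence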
Starred values were filed as active, the others as inactive; x = not tested or not shown; ! = not active in a repeat.

SMILES | SIAE inh | ABHD4 inh | PRMT1 FP inh | TCR-CD3 inh | rCAG RNA binder
CN(C)CCCN1c2ccc([N+](=O)[O-])cc2CCc2cc([N+](=O)[O-])ccc21 | -1 | 2 | 22* | -6 | 20
O=C(Cc1cccs1)N/N=C\c1ccccc1 | 6 | 3 | -3 | x | 2
COc1ccc([N+](=O)[O-])c(S(=O)(=O)c2ccccc2)n1 | 4 | 2 | 25* | -6 | -2
Cc1ccc(CCNc2ccc3ccccc3c2)cn1 | 0 | 5 | 23* | -1 | 0
Cc1ccc(NNS(=O)(=O)c2ccc(C)cc2)cc1 | 4 | 17 | 64* | -5 | 11
CC[C@H](CCCCCC#N)CCC(=O)N(c1ccccc1)c1ccccc1 | 2 | -7 | 2 | x | -2
COc1ccc(S(=O)(=O)N2CCN(c3cnccn3)CC2)cc1OC | 1 | -4 | 21* | -1 | 5
N=C(N)SCP(=O)(c1ccccc1)c1ccccc1 | -2 | 6 | 68* | -4 | -2
COc1ccc(S(=O)(=O)N2CCN(C(=O)CSc3nc4ccccc4nc3N3CCCCC3)CC2)cc1 | 3 | 3 | -3 | x | 9
Cc1nc2c(=O)[nH]c(=S)n(C)c2nc1C | -3 | 8 | 23* | -4 | -1
N#CC1=C(N)C2=CCCC[C@H]2[C@H](c2ccccc2)C1(C#N)C#N | -4 | -4 | 24* | -3 | 7
COC(=O)[C@@H](Cc1ccccc1)NC(=O)[C@H]1O[C@@H](n2cnc3c(N)ncnc32)[C@H](O)[C@@H]1O | 10 | -1 | 4 | -3 | 0
N#C/C(=C\c1ccc(O)c(O)c1)S(=O)(=O)c1ccccc1 | 20* | 21 | 3 | 10 | 12
Cc1cc(-c2n[nH]c(=S)n2/N=C/c2ccc(Br)s2)n[nH]1 | 4 | 1 | 4 | -1 | 14
NC(=O)C1CCN(C2=C(Cl)C(=O)c3ccccc3C2=O)CC1 | -4 | 7 | 25* | 4 | 4
CCCCCCCCS(=O)c1sc2nc3c(cc2c1N)CCCC3 (stereo unspecified) | -3 | -10 | 24* | -7 | 18
Cc1ccc(S(=O)(=O)N2CCOCC2)cc1NC(=O)CSc1nc(N)cc(=O)[nH]1 | 0 | 4 | 23* | 0 | 5
C=CCN1C(=O)[C@@H](CC(=O)N2CCN(C(=O)C3CC3)CC2)[C@]2(C(=O)OCC)CCCCC/C=C/12 | -2 | -1 | 2 | x | 4
Cc1ccc(CN2CCCCC(NC(=O)c3ccccc3C)C2=O)cc1 (stereo unspecified) | 8 | -1 | -2 | x | 0
COC(=O)[C@]1(CNS(=O)(=O)C2CC2)CC(=O)N(C)[C@@H]1c1ccccc1 | 1 | 3 | 0 | x | -1
COC(=O)[C@]12C[C@H](CC(=O)NCc3ccc(C)o3)C(=O)N(Cc3cccc4ccccc34)C1=C[C@H](C(C)C)O[C@@H]2C1CC1 | 3 | -14 | 1 | x | 5
CCOc1cc(/C=C2\C(=O)N(CCc3ccc(OC)c(OC)c3)C(C)=C2C(=O)OC)ccc1O | 6 | 17 | 26* | -1 | 15
CC(=O)N(C1=C(Cl)C(=O)c2ccccc2C1=O)C1CCCCC1 | 12 | 11 | 92* | 0 | -2
CCn1c(=O)n2n(c1=O)[C@H]1C[N+](Cc3ccc4c(c3)OCO4)=C(N)NC1=C(C)C2 | 7 | 1 | 0 | x | x
CC1CCCC(C(=O)O)N1C(=O)CCS (stereo unspecified) | -7 | -14 | 25* | -7 | 5
COc1cc(/C=C(\C(=O)O)c2ccc(S(=O)(=O)N3CCCC3)s2)cc(OC)c1 | 2 | 10 | 4 | -2 | 26
O=C(NNc1c2ccccc2nc2ccccc12)c1ccc(O)cc1 | 7 | 15 | -1 | -1 | 7
Cc1n[nH]c(C)c1S(=O)(=O)NCCc1ccccc1 | 4 | 4 | 0 | x | 1
COC(=O)c1cc(C)nc(Sc2ccccc2N)n1 | 6 | -1 | 25* | 2 | 3
Cc1ccccc1C(=O)Nc1ccc(-c2nc3ccc(C(=O)c4ccccc4)cc3[nH]2)cc1 | -145 | -110 | 2 | 67* | 25

Screens (PubChem BioAssay)
